Active and inactive are the calls of the source. The rule behind the calls is not given here.
Legend:
A549 = test: Antiproliferative activity against human A549 cells assessed as inhibition of cell proliferation incubated for 72 hrs by CellTiter-Glo luminescent assay; assay type: functional, cell-based; conditions: A549, 72 h
In short: (§1)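 A549 in RPMI 1640 and U-87MG in DMEM, each with 10% FCS and 1% glutamine, at 37 °C and 5% CO₂. Cells seeded at 3000/well, dosed the next day, treated 72 h. Viability read by CellTiter-Glo luminescence with DMSO-treated cells set to 100%. IC50 taken from survival curves over three independent experiments.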

U-87 MG [1] = test: Antiproliferative activity against human U-87 MG cells assessed as inhibition of cell proliferation incubated for 72 hrs by CellTiter-Glo luminescent assay; assay type: functional, cell-based, U-87MG ATCC; in short: as §1
[2] = biological target: T1, Oxysterol-binding protein 1 (Homo sapiens, UniProt P22059); test: Inhibition of human C-terminal 6-His tagged OSBP ORD domain (401 to 807 residues) expressed in baculovirus-infected Sf9 cells assessed as reduction in DHE transfer from liposome (Le mimicking ER) to liposome (Lg mimicking golgi) with compound by FRET assay
T1 sequence (P22059 whole entry): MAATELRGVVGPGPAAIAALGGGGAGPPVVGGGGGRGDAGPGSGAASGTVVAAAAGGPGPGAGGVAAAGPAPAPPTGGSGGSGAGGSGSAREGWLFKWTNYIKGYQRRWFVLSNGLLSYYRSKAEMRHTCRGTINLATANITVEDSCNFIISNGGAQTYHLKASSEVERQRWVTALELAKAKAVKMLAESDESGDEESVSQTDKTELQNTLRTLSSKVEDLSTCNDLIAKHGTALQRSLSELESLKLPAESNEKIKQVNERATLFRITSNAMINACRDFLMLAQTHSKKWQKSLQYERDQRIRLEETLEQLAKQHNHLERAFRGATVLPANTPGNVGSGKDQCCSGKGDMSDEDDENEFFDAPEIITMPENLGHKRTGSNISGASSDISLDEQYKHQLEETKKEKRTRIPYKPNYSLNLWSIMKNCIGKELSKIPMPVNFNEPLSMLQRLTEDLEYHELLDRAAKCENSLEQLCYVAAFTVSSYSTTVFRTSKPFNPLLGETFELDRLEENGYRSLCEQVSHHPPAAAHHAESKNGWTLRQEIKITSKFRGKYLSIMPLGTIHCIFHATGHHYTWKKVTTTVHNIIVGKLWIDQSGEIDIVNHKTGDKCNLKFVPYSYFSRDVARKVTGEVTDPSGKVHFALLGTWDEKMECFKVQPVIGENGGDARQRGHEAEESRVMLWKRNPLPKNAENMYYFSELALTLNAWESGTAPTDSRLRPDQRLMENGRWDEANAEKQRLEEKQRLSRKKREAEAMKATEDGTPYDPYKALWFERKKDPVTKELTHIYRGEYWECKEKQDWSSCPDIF
In short: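 Purified human OSBP ORD (401-807, C-terminal 6×His) from baculovirus-infected Sf9 cells, used in a DHE sterol transfer fluorescence assay. Signal corrected for compound fluorescence. Kinetics fitted linearly or by ΔF = ΔFmax(1 − e^−kt) to give apparent k, which was plotted against compound concentration. Ki from a quadratic (tight binders) or hyperbolic equation, three independent experiments.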

[3] = biological target: T2, Oxysterol-binding protein 1 (Homo sapiens) (UniProt P22059); test: Inhibition of human OSBP in human hTERT-RPE1 cells assessed as increase in OSBP recruitment at TGN and measured after 4 hrs by confocal microscopy; assay type: cell-based
T2 sequence (whole entry): T1 sequence (P22059 whole entry)

mTORC1 (Homo sapiens) [4] = biological target: T3, mTORC1 (Homo sapiens) (UniProt P42345+Q8N122+Q9BVC4); test: Inhibition of mTORC1 signalling in human U-87 MG cells assessed as decrease in S6K phosphorylation at T389 residue at 0.05 to 1 uM incubated for 48 hrs by Western blot analysis; assay type: cell-based
In short: (§2)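 U-87 MG cells cultured two days, then exposed 48 h to increasing doses. Lysed in RIPA with protease inhibitors; 5 µg protein run on 4-20% SDS gels and transferred to PVDF. Probed for phospho/total AKT, S6, S6K, P62 and LC3, detected by ECL. Band intensities normalized to β-actin.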

[5] = biological target: T2, Oxysterol-binding protein 1 (Homo sapiens); test: Inhibition of human OSBP in human hTERT-RPE1 cells co-transfected with GFP-P4MSidM and TagBFP-betaGalT1 assessed as increase in PI4P at TGN by measuring GFP-P4M fluorescence and measured after 50 mins by immunofluorescence analysis; assay type: cell-based
In short: (§3)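 hTERT-RPE-1 cells electroporated with GFP-P4M^SidM (PI4P probe) and TagBFP-βGalT1, plated 18-24 h. Timelapse confocal imaging at 37 °C after compound addition, with P4M-GFP intensity at the TGN tracked over time and compared before and 50 min after addition. Mean of 4 to 6 independent experiments ± SEM.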

mTORC1 (Homo sapiens) [6] = biological target: T3, mTORC1 (Homo sapiens); test: Inhibition of mTORC1 signalling in human U-87 MG cells assessed as decrease in S6 phosphorylation at S240/244 residue at 0.05 to 1 uM incubated for 48 hrs by Western blot analysis; assay type: cell-based; in short: as §2
U-87 MG [7] = test: Induction of autophagy in human U-87 MG cells assessed as decrease in LC3I expression at 0.05 to 1 uM incubated for 48 hrs by Western blot analysis; assay type: functional, cell-based; conditions: U-87MG ATCC; in short: as §2
[8] = Drug uptake in human hTERT-RPE1 cells assessed as drug co-localization with OSBP perinuclear region of cell incubated for 30 mins by immunofluorescence analysis; assay type: ADME, cell-based; conditions: tert-rpe1, 0.5 h
In short: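 hTERT-RPE-1 cells incubated 30 min with compound, then fixed (4% paraformaldehyde, 0.1% glutaraldehyde, 10 min), quenched with 50 mM NH₄Cl and permeabilized in saponin 0.05%/BSA 0.2%. Immunolabeled for OSBP and TGN-46. Compound imaged directly by UV-adapted widefield fluorescence (excitation 330, emission 410 nm).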

[9] = Metabolic stability in mouse liver microsomes assessed as compound remaining at 2.5 uM and measured after 45 mins in presence of NADPH by LC-MS/MS analysis; assay type: ADME, Microsome; conditions: read-out: Stability
U-87 MG [10] = test: Induction of autophagy in human U-87 MG cells assessed as increase in LC3II expression at 0.05 to 1 uM incubated for 48 hrs by Western blot analysis; assay type: functional, cell-based; conditions: U-87MG ATCC; in short: as §2
[11] = Metabolic stability in mouse plasma assessed as compound remaining at 5 uM and measured after 120 mins by UPLC-MS/MS analysis; assay type: ADME, cell-free; conditions: read-out: Stability
In short: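 Male mouse plasma at 37 °C with compound added from a 5 µM solution […]. Sampled at 0, 15, 30, 45, 60 and 120 min, quenched with acetonitrile and read by LC-MS/MS (MRM) in duplicate. Procaine positive control. Remaining % and t1/2 derived from MRM area relative to t = 0.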

[12] = Metabolic stability in mouse liver microsomes assessed as intrinsic clearance at 2.5 uM and measured upto 45 mins in presence of NADPH by LC-MS/MS analysis; assay type: ADME, Microsome; conditions: read-out: CLH
mTORC2 (Homo sapiens) = mTORC2 (Homo sapiens) (UniProt P42345+Q6R327+Q9BVC4+Q9BPZ7); test: Inhibition of mTORC2 signalling in human U-87 MG cells assessed as decrease in AKT phosphorylation at S473 residue at 0.05 to 1 uM incubated for 48 hrs by Western blot analysis; assay type: cell-based; in short: as §2
U-87 MG [13] = test: Induction of autophagy in human U-87 MG cells assessed as decrease in P62 expression at 0.05 to 1 uM incubated for 48 hrs by Western blot analysis; assay type: functional, cell-based; conditions: U-87MG ATCC; in short: as §2
[14] = biological target: T2, Oxysterol-binding protein 1 (Homo sapiens); test: Inhibition of human OSBP in human hTERT-RPE1 cells assessed as increase in OSBP recruitment at TGN and measured after 10 mins by confocal microscopy; assay type: cell-based
[15] = biological target: T2, Oxysterol-binding protein 1 (Homo sapiens); test: Inhibition of human OSBP in human hTERT-RPE1 cells co-transfected with GFP-P4MSidM and TagBFP-betaGalT1 assessed as half life for inhibition of PI4P transfer by OBSP by immunofluorescence analysis; assay type: cell-based; in short: as §3
[16] = Metabolic stability in mouse liver microsomes assessed as compound remaining at 2.5 uM and measured after 45 mins in absence of NADPH by LC-MS/MS analysis; assay type: ADME, Microsome; conditions: read-out: Stability

| SMILES | IC50 (A549) [nM] | IC50 (U-87 MG [1]) [nM] | Ki [2] [nM] | further results |
| --- | --- | --- | --- | --- |
| CC(C)=CCc1c(O)cc(/C=C/c2cc(O)c3c(c2)C[C@@H]2C(C)(C)[C@H](O)[C@H](O)C[C@@]2(C)O3)cc1O [VEDELIANIN] | 966 | 15 | < 1 | – |
| COc1cc(/C=C/c2cc(O)c(CC=C(C)C)c(O)c2)cc2c1O[C@]1(C)CC[C@@H](O)C(C)(C)[C@H]1C2 [SCHWEINFURTHIN F] | 605 | 98 | 6 | – |
| COc1cc(/C=C/c2cc(O)c(CC=C(C)C)c(O)c2)cc2c1O[C@]1(C)C[C@@H](O)[C@@H](O)C(C)(C)[C@H]1C2 [SCHWEINFURTHIN E] | 397 | 22 | < 1 | – |
| C=CCOc1cc(/C=C/c2cc(O)c(CC=C(C)C)c(O)c2)cc2c1O[C@]1(C)CC[C@@H](O)C(C)(C)[C@H]1C2 | 5000 | 420 | 31 | – |
| CC(C)=CCC/C(C)=C/Cc1cc(/C=C/c2cc(O)c(CC=C(C)C)c(O)c2)cc(O)c1O [MAPPAIN] | > 10000 | 7000 | 3000 | – |
| C=CCc1c(/C=C/c2cc(O)c(CC=C(C)C)c(O)c2)cc2c(c1O)O[C@]1(C)CC[C@@H](O)C(C)(C)[C@H]1C2 | 2860 | 457 | 119 | – |
| C#CCOc1cc(/C=C/c2cc(O)c(CC=C(C)C)c(O)c2)cc2c1O[C@]1(C)CC[C@@H](O)C(C)(C)[C@H]1C2 | 3900 | 286 | 43 | – |
| COc1cc(/C=C/c2cc(O)c(CC=C(C)C)c(O)c2)cc2c1O[C@@]1(C)[C@H](C2)C(C)(C)[C@H](O)C[C@@H]1O | 1120 | 510 | 254 | – |
| CC(C)=CCc1c(O)cc(/C=C/c2cc3c(c4c2C=CCO4)O[C@]2(C)CC[C@@H](O)C(C)(C)[C@H]2C3)cc1O | > 10000 | 481 | 37 | – |

Further lines, with some results ahead:

| IC50 (A549) [nM] | IC50 (U-87 MG [1]) [nM] | Ki [2] [nM] | SMILES | further results |
| --- | --- | --- | --- | --- |
| 3910 | 77 | < 1 | CC1(C)CCc2c(O)cc(CCc3cc(O)c4c(c3)C[C@@H]3C(C)(C)[C@H](O)CC[C@@]3(C)O4)cc2O1 | – |
| 1790 | 656 | 401 | COc1cc(/C=C/c2cc(O)c3c(c2)OC(C)(C)C(O)C3)cc2c1O[C@]1(C)C[C@@H](O)[C@@H](O)C(C)(C)[C@H]1C2 (some centres undefined) [SCHWEINFURTHIN H] | – |
| 3040 | 67 | 3220 | CC1(C)CCc2c(O)cc(CCc3cc(O)c4c(c3)C[C@@H]3C(C)(C)[C@H](OC=O)CC[C@@]3(C)O4)cc2O1 | – |
| 2420 | 380 | 523 | COc1cc(/C=C/c2cc(O)c3c(c2)OC(C)(C)CC3)cc2c1O[C@]1(C)CC[C@@H](OC=O)C(C)(C)[C@H]1C2 | – |
| 2530 | 478 | 64 | COc1cc(/C=C/c2cc(O)c3c(c2)OC(C)(C)CC3)cc2c1O[C@]1(C)CC[C@@H](O)C(C)(C)[C@H]1C2 | – |
| > 10000 | 3850 | 46 | COc1cc(CCc2cc(O)c3c(c2)OC(C)(C)CC3)cc2c1O[C@]1(C)CC[C@@H](O)C(C)(C)[C@H]1C2 | – |
| 359 | 8 | < 1 | CC(C)=CCc1c(O)cc(/C=C/c2cc(O)c3c(c2)C[C@@H]2C(C)(C)[C@H](O)CC[C@@]2(C)O3)cc1O [SCHWEINFURTHIN G] | inhibition [3]: inactive; inhibition (mTORC1 (Homo sapiens) [4]): Dose-Dependent Effect; inhibition [5]: Active; inhibition (mTORC1 (Homo sapiens) [6]): Dose-Dependent Effect; Activity (U-87 MG [7]): Dose-Dependent Effect; Drug uptake [8]: Active; remaining at 0.75 h, 2.5 µM [9]: 23%; Activity (U-87 MG [10]): Dose-Dependent Effect; remaining at 2 h, 5 µM [11]: 100%; microsomal CLint at 2.5 µM [12]: 90 µL/min/mg; inhibition (mTORC2 (Homo sapiens)): Dose-Dependent Effect; Activity (U-87 MG [13]): Dose-Dependent Effect; inhibition [14]: Active; T1/2 [15]: 10 min; remaining at 0.75 h, 2.5 µM [16]: 100% |
| 1100 | 336 | 16 | COc1cc(/C=C/c2cc(O)c3c(c2)OC(C)(C)CC3)cc2c1O[C@]1(C)C[C@@H](O)[C@@H](O)C(C)(C)[C@H]1C2 | – |
| 2150 | 500 | 829 | COc1cc(/C=C/c2cc(O)c3c(c2)OC(C)(C)CC3)cc2c1O[C@]1(C)C[C@@H](O)[C@@H](OC=O)C(C)(C)[C@H]1C2 | – |
| 647 | 9.4 | < 1 | CC1(C)CCc2c(O)cc(/C=C/c3cc(O)c4c(c3)C[C@@H]3C(C)(C)[C@H](O)CC[C@@]3(C)O4)cc2O1 | remaining at 0.75 h, 2.5 µM [9]: 48.6%; remaining at 2 h, 5 µM [11]: 100%; microsomal CLint at 2.5 µM [12]: 32 µL/min/mg; remaining at 0.75 h, 2.5 µM [16]: 100% |
| > 10000 | 1480 | 3700 | COc1cc(CCc2cc(O)c3c(c2)OC(C)(C)CC3)cc2c1O[C@]1(C)CC[C@@H](OC=O)C(C)(C)[C@H]1C2 | – |
